From ChEMBL document CHEMBL3739417, “Synthesis and biological evaluation of novel 4,5-disubstituted 2H-1,2,3-triazoles as cis-constrained analogues of combretastatin A-4” (2015)

What was measured:
Assay type in all cases: functional
KM12 = assay: Growth inhibition of human KM12 cells after 48 hrs by sulforhodamine B assay; details: KM12, 48 h
Outline: (§1)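 NCI-60 panel screen by SRB assay (Rubinstein method). Percentage growth taken from optical density of SRB colour, read before and 48 hrs after exposure to compound or vehicle control. All analogues first screened at 10^-5 M. Analogues giving 60% growth inhibition at that level in at least eight lines then went to a five-concentration dose-response study.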

[1] = Growth inhibition of human RPMI8226 cells after 48 hrs by sulforhodamine B assay; details: RPMI-8226, 48 h; outline: as §1
MCF7 = assay: Growth inhibition of human MCF7 cells after 48 hrs by sulforhodamine B assay; details: MCF7, 48 h; outline: as §1
MDA-MB-468 = assay: Growth inhibition of human MDA-MB-468 cells after 48 hrs by sulforhodamine B assay; details: MDA-MB-468, 48 h; outline: as §1
A498 = assay: Growth inhibition of human A498 cells after 48 hrs by sulforhodamine B assay; details: A498, 48 h
Outline: (§2)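 NCI-60 sulforhodamine B screen. Compounds were first tested at a single dose of 10⁻⁵ M; hits, defined as ≥60% growth inhibition in at least eight lines, went on to a five-concentration dose–response. SRB optical density was read before and 48 h after exposure to compound or vehicle. Percentage growth was calculated from OD.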

[2] = Growth inhibition of human SF295 cells after 48 hrs by sulforhodamine B assay; details: SF-295, 48 h; outline: as §1
[3] = Growth inhibition of human SNB75 cells after 48 hrs by sulforhodamine B assay; details: SNB-75, 48 h; outline: as §1
[4] = Growth inhibition of human HOP92 cells after 48 hrs by sulforhodamine B assay; details: HOP-92, 48 h; outline: as §1
MDA-MB-231 = assay: Growth inhibition of human MDA-MB-231 cells after 48 hrs by sulforhodamine B assay; details: MDA-MB-231, 48 h; outline: as §1
NCI-H460 = assay: Growth inhibition of human NCI-H460 cells after 48 hrs by sulforhodamine B assay; details: NCI-H460, 48 h; outline: as §1
[5] = Growth inhibition of human COLO205 cells after 48 hrs by sulforhodamine B assay; details: COLO 205, 48 h; outline: as §1
[6] = Growth inhibition of human OVCAR3 cells after 48 hrs by sulforhodamine B assay; details: OVCAR-3, 48 h; outline: as §2
U-251 = assay: Growth inhibition of human U251 cells after 48 hrs by sulforhodamine B assay; details: U-251, 48 h; outline: as §1
[7] = Growth inhibition of human HL-60(TB) cells after 48 hrs by sulforhodamine B assay; details: HL-60, 48 h; outline: as §1
K562 = assay: Growth inhibition of human K562 cells after 48 hrs by sulforhodamine B assay; details: K562, 48 h; outline: as §1
[8] = Growth inhibition of human NCI-ADR-RES cells after 48 hrs by sulforhodamine B assay; outline: as §1
[9] = Growth inhibition of human SKOV3 cells after 48 hrs by sulforhodamine B assay; details: SK-OV-3, 48 h; outline: as §1
[10] = Growth inhibition of human HOP62 cells after 48 hrs by sulforhodamine B assay; details: HOP-62, 48 h; outline: as §1
SK-MEL-5 = assay: Growth inhibition of human SK-MEL-5 cells after 48 hrs by sulforhodamine B assay; details: SK-MEL-5, 48 h; outline: as §1
CAKI-1 = assay: Growth inhibition of human CAKI-1 cells after 48 hrs by sulforhodamine B assay; details: CAKI-1, 48 h; outline: as §1
CCRF-CEM = assay: Growth inhibition of human CCRF-CEM cells after 48 hrs by sulforhodamine B assay; outline: as §1
[11] = Growth inhibition of human HCT116 cells after 48 hrs by sulforhodamine B assay; details: HCT-116, 48 h; outline: as §1
[12] = Growth inhibition of human SF268 cells after 48 hrs by sulforhodamine B assay; details: SF-268, 48 h; outline: as §1
[13] = Growth inhibition of human HCT15 cells after 48 hrs by sulforhodamine B assay; details: HCT-15, 48 h; outline: as §1
786-0 = assay: Growth inhibition of human 786-0 cells after 48 hrs by sulforhodamine B assay; details: 786-0, 48 h; outline: as §1
NCI-H23 = assay: Growth inhibition of human NCI-H23 cells after 48 hrs by sulforhodamine B assay; details: NCI-H23, 48 h; outline: as §1
[14] = Growth inhibition of human PC3 cells after 48 hrs by sulforhodamine B assay; details: PC-3, 48 h; outline: as §1
ACHN = assay: Growth inhibition of human ACHN cells after 48 hrs by sulforhodamine B assay; outline: as §1
SR = assay: Growth inhibition of human SR cells after 48 hrs by sulforhodamine B assay; outline: as §1
MDA-MB-435 = assay: Growth inhibition of human MDA-MB-435 cells after 48 hrs by sulforhodamine B assay; details: MDA-MB-435, 48 h; outline: as §2
[15] = Growth inhibition of human LOXIMVI cells after 48 hrs by sulforhodamine B assay; details: LOX IMVI; outline: as §1
[16] = Growth inhibition of human IGROV1 cells after 48 hrs by sulforhodamine B assay; details: IGROV-1, 48 h; outline: as §1
[17] = Growth inhibition of human DU145 cells after 48 hrs by sulforhodamine B assay; details: DU-145, 48 h; outline: as §1
SK-MEL-2 = assay: Growth inhibition of human SK-MEL-2 cells after 48 hrs by sulforhodamine B assay; details: SK-MEL-2, 48 h; outline: as §1
HT-29 = assay: Growth inhibition of human HT-29 cells after 48 hrs by sulforhodamine B assay; details: HT-29, 48 h; outline: as §1
A549 = assay: Growth inhibition of human A549/ATCC cells after 48 hrs by sulforhodamine B assay; details: A549, 48 h; outline: as §1
[18] = Growth inhibition of human HCC2998 cells after 48 hrs by sulforhodamine B assay; details: HCC 2998, 48 h; outline: as §1
[19] = read-out: LD50 (the source's name)

COc1cc(-c2n[nH]nc2-c2ccc3c(c2)OCO3)cc(OC)c1OC
GI50 (KM12): 70 nM
LC50 (concentration killing 50% of cells) (KM12; read-out: LD50): > 100000 nM
GI50 [1]: 330 nM
CC50 [1, 19]: > 100000 nM
GI50 (MCF7): 80 nM
CC50 (MCF7; [19]): > 100000 nM
GI50 (MDA-MB-468): 230 nM
CC50 (MDA-MB-468; [19]): > 100000 nM
GI50 (A498): 340 nM
LC50 (50% net cell kill) (A498; read-out: LD50): > 100000 nM
GI50 [2]: 100 nM
CC50 [2, 19]: > 100000 nM
GI50 [3]: 80 nM
CC50 [3, 19]: > 100000 nM
GI50 [4]: 120 nM
CC50 [4, 19]: > 100000 nM
GI50 (MDA-MB-231): 530 nM
CC50 (MDA-MB-231; [19]): > 100000 nM
GI50 (NCI-H460): 340 nM
CC50 (NCI-H460; [19]): > 100000 nM
GI50 [5]: 310 nM
CC50 [5, 19]: > 100000 nM
GI50 [6]: 430 nM
LC50 (concentration giving 50% net cell kill) ([6]; read-out: LD50): > 100000 nM
GI50 (U-251): 300 nM
CC50 (U-251; [19]): > 100000 nM
GI50 [7]: 200 nM
CC50 [7, 19]: > 100000 nM
GI50 (K562): 50 nM
CC50 (K562; [19]): > 100000 nM
GI50 [8]: 80 nM
CC50 [8, 19]: > 100000 nM
GI50 [9]: 490 nM
LC50 (concentration killing 50% of cells) ([9]; read-out: LD50): > 100000 nM
GI50 [10]: 340 nM
LC50 (concentration killing 50% of cells) ([10]; read-out: LD50): > 100000 nM
GI50 (SK-MEL-5): > 100000 nM
CC50 (SK-MEL-5; [19]): > 100000 nM
GI50 (CAKI-1): 320 nM
CC50 (CAKI-1; [19]): > 100000 nM
GI50 (CCRF-CEM): 280 nM
LC50 (concentration killing 50% of cells) (CCRF-CEM; read-out: LD50): > 100000 nM
GI50 [11]: 180 nM
CC50 [11, 19]: > 100000 nM
GI50 [12]: > 100000 nM
CC50 [12, 19]: > 100000 nM
GI50 [13]: 130 nM
CC50 [13, 19]: > 100000 nM
GI50 (786-0): 620 nM
LC50 (concentration killing 50% of cells) (786-0; read-out: LD50): > 100000 nM
GI50 (NCI-H23): 770 nM
LC50 (concentration giving 50% cell kill) (NCI-H23; read-out: LD50): > 100000 nM
GI50 [14]: 260 nM
CC50 [14, 19]: > 100000 nM
GI50 (ACHN): 710 nM
CC50 (ACHN; [19]): > 100000 nM
GI50 (SR): 40 nM
LC50 (concentration giving 50% net cell kill) (SR; read-out: LD50): > 100000 nM
GI50 (MDA-MB-435): 90 nM
LC50 (concentration killing 50% of cells) (MDA-MB-435; read-out: LD50): > 100000 nM
GI50 [15]: 550 nM
CC50 [15, 19]: > 100000 nM
GI50 [16]: > 100000 nM
CC50 [16, 19]: > 100000 nM
GI50 [17]: 350 nM
CC50 [17, 19]: > 100000 nM
GI50 (SK-MEL-2): 20 nM
CC50 (SK-MEL-2; [19]): > 100000 nM
GI50 (HT-29): 390 nM
LC50 (concentration killing 50% of cells) (HT-29; read-out: LD50): > 100000 nM
GI50 (A549): 290 nM
CC50 (A549; [19]): > 100000 nM
GI50 [18]: > 100000 nM
CC50 [18, 19]: > 100000 nM
